Data reported in ChEMBL document CHEMBL1141128, “Structure-activity relationship study on a simple cationic peptide motif for cellular delivery of antisense peptide nucleic acid” (J Med Chem, 2005).
One block for each compound: values may come before it. Non-standard residues stand in square brackets, D forms with d. Residues, ends and D or L forms follow the SMILES beside them. Lys(Me2) = CN(C)CCCC[C@H](N)C(=O)O; hLys = NCCCCC[C@H](N)C(=O)O; Nlys = NCCCCNCC(=O)O

How the values were obtained:
[1] = Average tissue concentration of conjugate at a dose of 3 mg/Kg in BALB/c mice pancreas when given i.v. measured after 24 h; n=3; format: ADME; details: mouse, in vivo, iv
[2] = Average tissue concentration of conjugate at a dose of 3 mg/Kg in BALB/c mice skeletal muscle when given s.c. measured after 24 h; n=3; format: ADME, tissue-based; details: mouse, in vivo, sc
[3] = Average tissue concentration of conjugate at a dose of 3 mg/Kg in BALB/c mice skeletal muscle when given i.v. measured after 24 h; n=3; format: ADME, tissue-based; details: mouse, in vivo, iv
[4] = Average tissue concentration of conjugate at a dose of 3 mg/Kg in BALB/c mice lungs when given i.v. measured after 24 h; n=3; format: ADME; details: mouse, in vivo, iv
[5] = Average tissue concentration of conjugate at a dose of 3 mg/Kg in BALB/c mice skin when given i.v. measured after 24 h; n=3; format: ADME; details: mouse, in vivo, iv
[6] = tested on: BCL1; assay: Inhibitory concentration against BCL1 cell proliferation in WST-1 assay; format: functional, Mus musculus
How it was run: (§1)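 BCL1 cells, 2000 per well, grown in DMEM with 10% FBS at 37 °C and 5% CO2. Exposed to conjugate for 3 days, then viable cells read by WST-1 absorbance at 450 nm. Value is the concentration at which absorbance fell below 50% of untreated control; triplicates.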

[7] = tested on: CD40 mRNA; assay: […] CD40 expression in BCL1 cells treated with 10 uM peptide nucleic acid (PNA)conjugate; n=3; format: functional, cell-based; details: Mus musculus
How it was run: (§2)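 Mouse BCL1 cells in DMEM with 10% FBS, given conjugate at 1, 3 or 10 μM by free uptake (no transfection agent) for 3 days. Cells trypsinised and stained 1 h with FITC anti-CD40 (HM40-3) or isotype control, then surface CD40 read by flow cytometry. Results are % untreated control, mean ± SD, n = 3.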

[8] = Average tissue concentration of conjugate at a dose of 3 mg/Kg in BALB/c mice MLN when given s.c. measured after 24 h; n=3; format: ADME; details: mouse, in vivo, sc
[9] = Average tissue concentration of conjugate at a dose of 3 mg/Kg in BALB/c mice skin when given s.c. measured after 24 h; n=3; format: ADME; details: mouse, in vivo, sc
[10] = Average tissue concentration of conjugate at a dose of 3 mg/Kg in BALB/c mice testes when given i.v. measured after 24 h; n=3; format: ADME, tissue-based, Testis; details: mouse, in vivo, iv
[11] = Half-life of the conjugate when treated with 10% foetal bovine serum for enzymatic stability; No degradation observed within the period of time indicated; format: ADME, Bos taurus; details: cattle
How it was run: (§3)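 Conjugates at 20 μM in 10% FBS RPMI 1640 medium or 25% mouse serum (Hepes-stabilised, diluted in PBS, pH 7.1–7.4), incubated at 37 °C. Sampled to 168 h (FBS) or 48 h (serum); proteins precipitated with 10% DCA, PNA 6mer internal standard added. Analysed by C3 RP-HPLC at 60 °C; t1/2 from normalised full-length peak area versus time.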

[12] = Average tissue concentration of conjugate at a dose of 3 mg/Kg in BALB/c mice liver when given i.v. measured after 24 h; n=3; format: ADME, tissue-based; details: mouse, in vivo, iv
[13] = Average tissue concentration of conjugate at a dose of 3 mg/Kg in BALB/c mice large intestine when given s.c. measured after 24 h; n=3; format: ADME, tissue-based; details: mouse, in vivo, sc
[14] = Average tissue concentration of conjugate at a dose of 3 mg/Kg in BALB/c mice heart when given i.v. measured after 24 h; n=3; format: ADME, tissue-based; details: mouse, in vivo, iv
[15] = Average tissue concentration of conjugate at a dose of 3 mg/Kg in BALB/c mice testes when given s.c. measured after 24 h; n=3; format: ADME, tissue-based, Testis; details: mouse, in vivo, sc
[16] = tested on: CD40 mRNA; assay: […] CD40 expression in BCL1 cells treated with 1 uM peptide nucleic acid (PNA)conjugate; n=3; format: functional, cell-based; details: Mus musculus; how it was run: as §2
[17] = Average tissue concentration of conjugate at a dose of 3 mg/Kg in BALB/c mice kidney when given i.v. measured after 24 h; n=3; format: ADME; details: mouse, in vivo, iv
[18] = Average tissue concentration of conjugate at a dose of 3 mg/Kg in BALB/c mice spleen when given s.c. measured after 24 h; n=3; format: ADME, tissue-based; details: mouse, in vivo, sc
[19] = Average tissue concentration of conjugate at a dose of 3 mg/Kg in BALB/c mice small intestine when given s.c. measured after 24 h; n=3; format: ADME, tissue-based; details: mouse, in vivo, sc
[20] = Average tissue concentration of conjugate at a dose of 3 mg/Kg in BALB/c mice MLN when given i.v. measured after 24 h; n=3; format: ADME; details: mouse, in vivo, iv
[21] = Average tissue concentration of conjugate at a dose of 3 mg/Kg in BALB/c mice kidney when given s.c. measured after 24 h; n=3; format: ADME; details: mouse, in vivo, sc
[22] = Average tissue concentration of conjugate at a dose of 3 mg/Kg in BALB/c mice small intestine when given i.v. measured after 24 h; n=3; format: ADME, tissue-based; details: mouse, in vivo, iv
[23] = Average tissue concentration of conjugate at a dose of 3 mg/Kg in BALB/c mice injection site when given s.c. measured after 24 h; n=3; format: ADME; details: mouse, in vivo, sc
[24] = Average tissue concentration of conjugate at a dose of 3 mg/Kg in BALB/c mice lungs when given s.c. measured after 24 h; n=3; format: ADME; details: mouse, in vivo, sc
[25] = Average tissue concentration of conjugate at a dose of 3 mg/Kg in BALB/c mice spleen when given i.v. measured after 24 h; n=3; format: ADME, tissue-based; details: mouse, in vivo, iv
[26] = Average tissue concentration of conjugate at a dose of 3 mg/Kg in BALB/c mice liver when given s.c. measured after 24 h; n=3; format: ADME, tissue-based; details: mouse, in vivo, sc
[27] = Average tissue concentration of conjugate at a dose of 3 mg/Kg in BALB/c mice heart when given s.c. measured after 24 h; n=3; format: ADME, tissue-based; details: mouse, in vivo, sc
[28] = Half-life of the conjugate when treated with 25% murine serum for enzymatic stability; format: ADME; details: mouse; how it was run: as §3
[29] = Average tissue concentration of conjugate at a dose of 3 mg/Kg in BALB/c mice pancreas when given s.c. measured after 24 h; n=3; format: ADME; details: mouse, in vivo, sc
[30] = Average tissue concentration of conjugate at a dose of 3 mg/Kg in BALB/c mice large intestine when given i.v. measured after 24 h; n=3; format: ADME, tissue-based; details: mouse, in vivo, iv
[31] = tested on: CD40 mRNA; assay: […] CD40 expression in BCL1 cells treated with 3 uM peptide nucleic acid (PNA)conjugate; n=3; format: functional, cell-based; details: Mus musculus; how it was run: as §2
[32] = Half-life of the conjugate when treated with 25% murine serum for enzymatic stability; No data available; format: ADME; details: mouse; how it was run: as §3
[33] = Half-life of the conjugate when treated with 10% foetal bovine serum for enzymatic stability; format: ADME, Bos taurus; details: cattle; how it was run: as §3
[34] = tested on: BCL1; assay: Inhibitory concentration against BCL1 cell proliferation in WST-1 assay; Range 10-20; format: functional, Mus musculus; how it was run: as §1
[35] = Half-life of the conjugate when treated with 25% murine serum for enzymatic stability; Range 2-3 h; format: ADME; details: mouse; how it was run: as §3

- Biodistribution [1]: 0.6 ug equiv/g
- Biodistribution [2]: 0.2 ug equiv/g
- Biodistribution [3]: 0.29 ug equiv/g
- Biodistribution [4]: 0.22 ug equiv/g
- Biodistribution [5]: 1.25 ug equiv/g
- Biodistribution [8]: 0.76 ug equiv/g
- Biodistribution [9]: 0.75 ug equiv/g
- Biodistribution [10]: 0.38 ug equiv/g
- half-life [11]: > 168 h
- Biodistribution [12]: 11.47 ug equiv/g
- Biodistribution [13]: 0.31 ug equiv/g
- Biodistribution [14]: 0.18 ug equiv/g
- Biodistribution [15]: 0.23 ug equiv/g
- Biodistribution [17]: 12.74 ug equiv/g
- Biodistribution [18]: 1.51 ug equiv/g
- Biodistribution [19]: 0.26 ug equiv/g
- Biodistribution [20]: 1.94 ug equiv/g
- Biodistribution [21]: 11.55 ug equiv/g
- Biodistribution [22]: 1.31 ug equiv/g
- Biodistribution [23]: 20 ug equiv/g
- Biodistribution [24]: 0.1 ug equiv/g
- Biodistribution [25]: 3.68 ug equiv/g
- Biodistribution [26]: 5.44 ug equiv/g
- Biodistribution [27]: 0.07 ug equiv/g
- half-life [28]: 6.7 h
- Biodistribution [29]: 0.2 ug equiv/g
- Biodistribution [30]: 2.07 ug equiv/g
Structure (SMILES): NCCCC[C@@H](C=O)NC(=O)[C@H](CCCCN)NC(=O)[C@H](CCCCN)NC(=O)[C@H](CCCCN)NC(=O)[C@H](CCCCN)NC(=O)[C@H](CCCCN)NC(=O)[C@H](CCCCN)NC(=O)[C@H](CCCCN)NC(=O)[C@@H](N)CCCCN
- IC50 for cell proliferation [6]: 20 µM
- UTC [7]: 39% [middle of 7 runs]
- UTC [16]: 88% [middle of 7 runs]

- T1/2 [32]: No data available
- half-life [33]: > 168 h
Structure (SMILES): NCCCCC[C@H](NC(=O)[C@H](CCCCN)NC(=O)[C@H](CCCCCN)NC(=O)[C@H](CCCCN)NC(=O)[C@H](CCCCCN)NC(=O)[C@H](CCCCN)NC(=O)[C@H](CCCCCN)NC(=O)[C@@H](N)CCCCN)C(=O)N[C@H](C=O)CCCCN (H-K[hLys]K[hLys]K[hLys]K[hLys]K-aldehyde)
- UTC [31]: 61%
- IC50 for cell proliferation [6]: >20 µM
- UTC [7]: 32%
- UTC [16]: 81%

- T1/2 [32]: No data available
- half-life [33]: > 168 h
Structure (SMILES): CN(C)CCCC[C@H](NC(=O)[C@H](CCCCN)NC(=O)[C@H](CCCCN(C)C)NC(=O)[C@H](CCCCN)NC(=O)[C@H](CCCCN(C)C)NC(=O)[C@H](CCCCN)NC(=O)[C@H](CCCCN(C)C)NC(=O)[C@@H](N)CCCCN)C(=O)N[C@H](C=O)CCCCN (H-K[Lys(Me2)]K[Lys(Me2)]K[Lys(Me2)]K[Lys(Me2)]K-aldehyde)
- UTC [31]: 89%
- IC50 for cell proliferation [6]: 20 µM
- UTC [7]: 53%
- UTC [16]: 96%

- T1/2 [32]: No data available
- half-life [33]: > 168 h
Structure (SMILES): NCCCC[C@H](NC(=O)CN(CCCCN)C(=O)[C@H](CCCCN)NC(=O)CN(CCCCN)C(=O)[C@H](CCCCN)NC(=O)CN(CCCCN)C(=O)[C@H](CCCCN)NC(=O)CN(CCCCN)C(=O)[C@@H](N)CCCCN)C(=O)O (H-K[Nlys]K[Nlys]K[Nlys]K[Nlys]K-OH)
- UTC [31]: 96%
- UTC [7]: 70%
- IC50 [34]: 20 µM
- UTC [16]: 111%

- half-life [35]: 3 h
- half-life [33]: 90 h
Structure (SMILES): NCCCC[C@@H](C=O)NC(=O)[C@H](CCCCN)NC(=O)[C@H](CCCCN)NC(=O)[C@H](CCCN=C(N)N)NC(=O)[C@H](CCCCN)NC(=O)[C@H](CCCCN)NC(=O)[C@H](CCCN=C(N)N)NC(=O)[C@H](CCCCN)NC(=O)[C@@H](N)CCCCN (H-KKRKKRKKK-aldehyde)
- UTC [31]: 76%
- UTC [7]: 43%
- IC50 [34]: 20 µM
- UTC [16]: 90%
